Test results reported in ChEMBL document CHEMBL1124015, “Methods for drug discovery: development of potent, selective, orally effective cholecystokinin antagonists” (J Med Chem, 1988).

Tests used:
[1] = biological target: T1, Cholecystokinin receptor type A (Rattus norvegicus, UniProt P30551); assay: Half-maximal inhibition of [125I]CCK-33 binding to cholecystokinin A receptor from rat pancreatic tissue
T1 sequence (P30551 whole entry): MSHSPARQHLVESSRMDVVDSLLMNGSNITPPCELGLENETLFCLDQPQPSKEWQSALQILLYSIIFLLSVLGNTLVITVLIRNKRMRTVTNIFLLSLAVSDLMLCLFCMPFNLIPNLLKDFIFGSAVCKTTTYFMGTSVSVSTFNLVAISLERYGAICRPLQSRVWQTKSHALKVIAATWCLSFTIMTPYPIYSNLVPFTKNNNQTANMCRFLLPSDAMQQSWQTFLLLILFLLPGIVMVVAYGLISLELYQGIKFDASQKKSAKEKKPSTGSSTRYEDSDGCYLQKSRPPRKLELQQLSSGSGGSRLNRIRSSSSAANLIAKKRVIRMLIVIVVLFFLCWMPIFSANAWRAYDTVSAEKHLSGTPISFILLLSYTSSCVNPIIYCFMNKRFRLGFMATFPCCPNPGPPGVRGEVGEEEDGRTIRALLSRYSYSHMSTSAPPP

[2] = Ratio of IC50 CCK(pancreas)/ IC50BZD (brain); type: functional
[3] = biological target: GABA-A receptor; anion channel; assay: Inhibition of [3H]flunitrazepam binding to GABA-A benzodiazepine receptor of guinea brain; design: species or system Cavia porcellus
[4] = biological target: T1, Cholecystokinin receptor type A; assay: Half-maximal inhibition of [125I]CCK-8 binding to cholecystokinin receptor from rat pancreatic tissue
Mus musculus = assay: Ability to antagonize CCK-8 inhibition of charcoal meal gastric emptying in mice, after oral administration; type: functional; conditions: Stomach
How it was run: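 Mice dosed orally with test compound at one or more dose levels (N ≥ 10/dose) 1 h before CCK-8 (80 μg/kg, sc). CCK-8 given 5 min before a charcoal meal. Gastric emptying measured 5 min after the meal.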

[5] = Ratio of IC50 CCK (pancreas)/ IC50 BZD (brain); type: functional
[6] = biological target: GABA-A receptor; anion channel; assay: Inhibition of [3H]diazepam binding to GABA-A benzodiazepine receptor of rat brain

| SMILES | IC50 [1] | other results |
| --- | --- | --- |
| CN1C(=O)[C@H](N)N=C(c2ccccc2)c2ccccc21 | > 100000 nM | Ratio [2]: >11; IC50 [3]: 8500 nM |
| CN1C(=O)[C@@H](N)N=C(c2ccccc2)c2ccccc21 |  | IC50 [3]: > 100000 nM |
| CN1C(=O)[C@@H](NC(=O)/C=C/c2ccccc2)N=C(c2ccccc2)c2ccccc21 |  | IC50 [4]: 0.3 nM |
| CC(C)CCC(=O)N[C@H]1N=C(c2ccccc2)c2ccccc2N(C)C1=O |  | IC50 [4]: 780 nM |
| CN1C(=O)[C@H](NC(=O)C2CCCCC2)N=C(c2ccccc2)c2ccccc21 |  | IC50 [4]: > 10000 nM |
| CCCCCc1ccc(C(=O)N[C@H]2N=C(c3ccccc3F)c3ccccc3N(C)C2=O)cc1 | 690 nM |  |
| CN1C(=O)[C@@H](NC(=O)c2ccc(C(F)(F)F)cc2)N=C(c2ccccc2F)c2ccccc21 | 11 nM |  |
| CN1C(=O)[C@@H](NC(=O)c2ccc(I)cc2)N=C(c2ccccc2F)c2ccccc21 | 0.8 nM |  |
| CN1C(=O)[C@@H](NC(=O)c2ccc(Br)cc2)N=C(c2ccccc2F)c2ccccc21 | 0.8 nM |  |
| CN1C(=O)[C@H](NC(=O)c2ccc(Br)cc2)N=C(c2ccccc2)c2ccccc21 |  | Ratio [2]: 0.05; IC50 [3]: 15000 nM |
| CN1C(=O)[C@@H](NC(=O)c2cc3ccccc3[nH]2)N=C(c2ccccc2F)c2ccccc21 | 6 nM |  |
| CN1C(=O)[C@@H](NC(=O)c2ccc(Br)cc2)N=C(c2ccccc2)c2ccccc21 | 2.9 nM | Ratio [2]: <1e-05; IC50 [3]: > 100000 nM; ED50 (Mus musculus): 0.4 mg/kg |
| O=C(NC1N=C(c2ccccc2)c2ccccc2NC1=O)c1ccc(C(F)(F)F)cc1 (configuration not stated) | 240 nM |  |
| CN1C(=O)C(NC(=O)c2ccc(Cl)cc2)[N+]([O-])=C(c2ccccc2F)c2ccccc21 (configuration not stated) | 66 nM |  |
| CN1C(=O)C(NC(=O)[C@@H](Cc2ccccc2)NC(=O)OC(C)(C)C)N=C(c2ccccc2)c2ccccc21 (some centres not stated) | 700 nM |  |
| O=C(NC1N=C(c2ccccc2F)c2ccccc2NC1=O)c1ccc([N+](=O)[O-])cc1 (configuration not stated) | 110 nM |  |
| CN1C(=O)C(NC(=O)c2ccc(C(F)(F)F)cc2)N=C(c2ccccc2F)c2ccccc21 (configuration not stated) | 20 nM |  |
| NC1N=C(c2ccccc2F)c2ccccc2NC1=O (configuration not stated) | > 100000 nM |  |
| O=C(NC1N=C(c2ccccc2)c2ccccc2NC1=O)c1ccc(F)cc1 (configuration not stated) | 480 nM |  |
| NC1N=C(c2ccccc2)c2ccccc2NC1=O (configuration not stated) | > 100000 nM |  |
| O=C(NC1N=C(c2ccccc2)c2ccccc2NC1=O)c1cc2ccccc2[nH]1 (configuration not stated) | 4.7 nM | Ratio [5]: <4.7e-05; IC50 [6]: > 100000 nM; ED50 (Mus musculus): 0.4 mg/kg |

| SMILES | IC50 [1] | other results |
| --- | --- | --- |
| O=C(NC1N=C(c2ccccc2F)c2ccccc2NC1=O)c1cc2ccccc2[nH]1 (configuration not stated) | 2.1 nM |  |
| CN1C(=O)[C@H](NC(=O)[C@H](N)Cc2ccccc2)N=C(c2ccccc2)c2ccccc21 | 100000 nM |  |
| O=C(O)CN1C(=O)C(NC(=O)c2cc3ccccc3[nH]2)N=C(c2ccccc2F)c2ccccc21 (configuration not stated) | 1.5 nM |  |
| COc1ccc2[nH]c(C(=O)NC3N=C(c4ccccc4F)c4ccccc4NC3=O)cc2c1 (configuration not stated) | 200 nM |  |
| O=C(NC1N=C(c2ccccc2)c2ccccc2NC1=O)c1cnccn1 (configuration not stated) | > 10000 nM |  |
| N[C@H](Cc1ccccc1)C(=O)NC1N=C(c2ccccc2)c2ccccc2NC1=O (some centres not stated) | 3100 nM |  |
| O=C(NC1N=C(c2ccccc2F)c2ccccc2NC1=O)c1cc2cc(Cl)ccc2[nH]1 (configuration not stated) | 71 nM |  |
| CCCc1ccc(C(=O)NC2N=C(c3ccccc3)c3ccccc3NC2=O)cc1 (configuration not stated) | 3600 nM |  |
| CC(C)(C)OC(=O)N[C@H](Cc1ccccc1)C(=O)NC1N=C(c2ccccc2)c2ccccc2NC1=O (some centres not stated) | 2700 nM |  |
| CSc1ccc(C(=O)NC2N=C(c3ccccc3)c3ccccc3NC2=O)cc1 (configuration not stated) | 220 nM |  |
| CC(C)(C)OC(=O)N[C@H](Cc1c[nH]c2ccccc12)C(=O)NC1N=C(c2ccccc2)c2ccccc2NC1=O (some centres not stated) | 6000 nM |  |
| O=C(NC1N=C(c2ccccc2)c2ccccc2NC1=O)c1ccc(O)cc1 (configuration not stated) | 1800 nM |  |
| CN1C(=O)C(NC(=O)c2cc3ccccc3[nH]2)N=C(c2ccccc2)c2ccccc21 (configuration not stated) |  | ED50 (Mus musculus): 0.08 mg/kg |
| CN1C(=O)C(NC(=O)c2ccc(Cl)cc2)N=C(c2ccccc2F)c2ccccc21 (configuration not stated) | 2.3 nM | ED50 (Mus musculus): 0.2 mg/kg |
| CCOC(=O)CN1C(=O)C(NC(=O)c2ccc(Cl)cc2)N=C(c2ccccc2F)c2ccccc21 (configuration not stated) | 110 nM |  |
| CN1C(=O)[C@H](NC(=O)c2cc3ccccc3[nH]2)N=C(c2ccccc2)c2ccccc21 |  | ED50 (Mus musculus): 0.4 mg/kg |
| O=C1Nc2ccccc2C(c2ccccc2F)=NC1NC(=O)C(O)c1ccccc1 (configuration not stated) | 100000 nM |  |
| O=C(NC1N=C(c2ccccc2)c2ccccc2NC1=O)c1ccc2ccccc2c1 (configuration not stated) | 20 nM |  |
| CN1C(=O)C(N(C)C(=O)c2ccccc2Cl)N=C(c2ccccc2)c2ccccc21 (configuration not stated) | 58000 nM |  |
| CN1C(=O)C(NC(=O)c2ccccc2Cl)N=C(c2ccccc2)c2ccccc21 (configuration not stated) | 3400 nM |  |
| CN1C(=O)C(NC(=O)c2ccc(C(C)(C)C)cc2)N=C(c2ccccc2F)c2ccccc21 (configuration not stated) | 100 nM |  |

| SMILES | IC50 [1] | other results |
| --- | --- | --- |
| O=C(/C=C/c1ccccc1)NC1N=C(c2ccccc2F)c2ccccc2NC1=O (configuration not stated) | 11 nM |  |
| CN1C(=O)[C@@H](NC(=O)[C@H](N)Cc2ccccc2)N=C(c2ccccc2)c2ccccc21 | 1900 nM |  |
| CCCCCc1ccc(C(=O)NC2N=C(c3ccccc3F)c3ccccc3N(C)C2=O)cc1 (configuration not stated) | 1100 nM |  |
| O=C1Nc2ccccc2C(c2ccccc2)=NC1NCCc1c[nH]c2ccccc12 (configuration not stated) | 3000 nM |  |
| O=C(O)CN1C(=O)C(NC(=O)c2cc3ccccc3[nH]2)N=C(c2ccccc2)c2ccccc21 (configuration not stated) | 1.4 nM | ED50 (Mus musculus): 0.5 mg/kg |
| CC1(C(=O)NC2N=C(c3ccccc3F)c3ccccc3NC2=O)C=Cc2ccccc21 (configuration not stated) | 22 nM |  |
| O=C(NC1N=C(c2ccccc2F)c2ccccc2NC1=O)c1ccsc1 (configuration not stated) | 150 nM |  |
| O=C(NC1N=C(c2ccccc2F)c2ccccc2N(C(=O)c2ccc(Cl)cc2)C1=O)c1ccc(Cl)cc1 (configuration not stated) | 18 nM |  |
| O=C(NC1N=C(c2ccccc2F)c2ccccc2NC1=O)c1cc2ccccc2o1 (configuration not stated) | 9 nM |  |
| CN1C(=O)C(NC(=O)c2cc3ccccc3n2C)N=C(c2ccccc2)c2ccccc21 (configuration not stated) | 1.4 nM | IC50 [3]: > 100000 nM; ED50 (Mus musculus): 1.9 mg/kg |
| CC(=O)NC1N=C(c2ccccc2F)c2ccccc2NC1=O (configuration not stated) | 40000 nM |  |
| CN1C(=O)C(N)N=C(c2ccccc2F)c2ccccc21 (configuration not stated) |  | IC50 [4]: 57000 nM |
| O=C(NC1N=C(c2ccccc2F)c2ccccc2NC1=O)c1ccc(Cl)cc1 (configuration not stated) | 6 nM | ED50 (Mus musculus): 1.4 mg/kg |
| CN1C(=O)C(NC(=O)c2ccc(Cl)cc2N)N=C(c2ccccc2)c2ccccc21 (configuration not stated) |  | IC50 [4]: 9 nM |
| O=C(NC1N=C(c2ccccc2F)c2ccccc2NC1=O)c1c(F)c(F)c(F)c(F)c1F (configuration not stated) | > 10000 nM |  |
| CN1C(=O)C(NC(=O)[C@H](Cc2ccccc2)NC(=O)OC(C)(C)C)N=C(c2ccccc2F)c2ccccc21 (some centres not stated) |  | IC50 [4]: 340 nM |
| CCOC(=O)CN1C(=O)C(NC(=O)c2ccccc2Cl)N=C(c2ccccc2F)c2ccccc21 (configuration not stated) |  | IC50 [4]: > 30000 nM |
| O=C1Nc2ccccc2C(c2ccccc2F)=NC1NCc1cc2ccccc2[nH]1 (configuration not stated) | 87 nM |  |
| COc1ccc(C(=O)NC2N=C(c3ccccc3F)c3ccccc3NC2=O)cc1 (configuration not stated) | 96 nM |  |
| O=C(NC1N=C(c2ccccc2F)c2ccccc2NC1=O)c1cc2cc(Br)ccc2[nH]1 (configuration not stated) | 120 nM |  |
| N#Cc1ccc(C(=O)NC2N=C(c3ccccc3)c3ccccc3NC2=O)cc1 (configuration not stated) | 730 nM |  |

| SMILES | IC50 [1] | other results |
| --- | --- | --- |
| CCOC(=O)CN1C(=O)C(NC=O)N=C(c2ccccc2)c2ccccc21 (configuration not stated) |  | IC50 [4]: > 100000 nM |
| O=C(NC1N=C(c2ccccc2)c2ccccc2NC1=O)c1ccccc1Cl (configuration not stated) | 7500 nM |  |
| CN(C(=O)c1cc2ccccc2[nH]1)C1N=C(c2ccccc2)c2ccccc2NC1=O (configuration not stated) | 13000 nM |  |
| CN1C(=O)CN=C(c2ccccc2)c2ccccc21 | 24600 nM | Ratio [2]: 378; IC50 [6]: 65 nM |
| O=C(NC1N=C(c2ccccc2F)c2ccccc2NC1=O)c1ccc[nH]1 (configuration not stated) | 110 nM |  |
| Cc1ccc(C(=O)NC2N=C(c3ccccc3F)c3ccccc3NC2=O)cc1 (configuration not stated) | 21 nM |  |
| CN1C(=O)C(NC(=O)c2cc3ccccc3[nH]2)N=C(c2ccccc2F)c2ccccc21 (configuration not stated) | 1.4 nM |  |
| O=C(Cc1cccc2sccc12)NC1N=C(c2ccccc2F)c2ccccc2NC1=O (configuration not stated) | 1000 nM |  |
| O=C(O)CN1C(=O)C(NC(=O)c2ccc(Cl)cc2)N=C(c2ccccc2F)c2ccccc21 (configuration not stated) | 32 nM |  |
| CN(C)c1ccc(C(=O)NC2N=C(c3ccccc3F)c3ccccc3NC2=O)cc1 (configuration not stated) | 270 nM |  |
| Cn1c(C(=O)NC2N=C(c3ccccc3F)c3ccccc3NC2=O)cc2ccccc21 (configuration not stated) | 4.7 nM |  |
| CN1C(=O)C(NC(=O)c2cccc(I)c2)N=C(c2ccccc2F)c2ccccc21 (configuration not stated) | 0.75 nM |  |
| O=C(NC1N=C(c2ccccc2F)c2ccccc2NC1=O)c1cc2cc(O)ccc2[nH]1 (configuration not stated) | 71 nM |  |
| O=C(NC1N=C(c2ccccc2)c2ccccc2NC1=O)c1cccc(Cl)c1 (configuration not stated) | 81 nM |  |
| CCCCCc1ccc(C(=O)NC2N=C(c3ccccc3)c3ccccc3NC2=O)cc1 (configuration not stated) | 27000 nM |  |
| O=C(NC1N=C(c2ccccc2)c2ccccc2NC1=O)c1ccc(Cl)c(Cl)c1 (configuration not stated) | 29 nM |  |
| O=C(NC1N=C(c2ccccc2)c2ccccc2NC1=O)c1ccc(Cl)cc1 (configuration not stated) | 41 nM |  |
| O=C1CN=C(c2ccccc2Cl)c2cc([N+](=O)[O-])ccc2N1 [CLONAZEPAM] | > 100000 nM | Ratio [2]: >58000 |
| CN1C(=O)[C@@H](NC(=O)c2cc3ccccc3[nH]2)N=C(c2ccccc2)c2ccccc21 [DEVAZEPIDE] |  | ED50 (Mus musculus): 0.04 mg/kg |
| CN1C(=O)CN=C(c2ccccc2F)c2ccccc21 [RO-054520] | 42000 nM | Ratio [2]: 1750; IC50 [6]: 24 nM |
